pKi: −log10 of the molar value.
Legend:
[1] = target: T1, Adenosine receptor A1 (Rattus norvegicus) (UniProt P25099); experiment: Inhibition of rat adenosine A1 receptor at 1 uM
T1 sequence (whole entry): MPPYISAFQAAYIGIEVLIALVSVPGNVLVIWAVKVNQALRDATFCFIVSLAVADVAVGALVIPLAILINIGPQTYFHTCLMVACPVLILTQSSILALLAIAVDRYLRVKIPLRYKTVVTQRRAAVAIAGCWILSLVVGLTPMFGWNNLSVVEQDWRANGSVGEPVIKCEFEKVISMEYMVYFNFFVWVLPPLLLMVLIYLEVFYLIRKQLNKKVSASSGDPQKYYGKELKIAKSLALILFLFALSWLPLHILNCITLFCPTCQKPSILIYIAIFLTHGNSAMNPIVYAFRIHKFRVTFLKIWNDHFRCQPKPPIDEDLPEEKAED
Summary of the method: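 Single-concentration screen measured as percent inhibition of [3H]CCPA (0.5 nM) binding to rat cortical membranes, run at room temperature for 90 min with 2.5% DMSO final. Nonspecific binding was defined with 2-chloroadenosine. Separation was by GF/B filtration, with scintillation counting of bound radioactivity.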

Adenosine receptor A1 = target: T2, Adenosine receptor A1 (Rattus norvegicus, UniProt P25099); experiment: Displacement of [3H]CCPA from rat adenosine A1 receptor
T2 sequence (P25099 whole entry): T1 sequence (whole entry)
Summary of the method: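 Rat brain cortical membranes (from frozen rat brains) were incubated with [3H]CCPA at 0.5 nM at room temperature for 90 min. Compounds were added from DMSO stocks, giving 2.5% DMSO final. 2-Chloroadenosine defined nonspecific binding. Bound radioactivity was separated by GF/B filtration and counted by scintillation. Compounds giving over 20% inhibition in the single-concentration screen were tested at six concentrations to derive Ki.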

Row | inhibition [1] [%] | pKi (Adenosine receptor A1) | Compound
1 | 0 | – | Cc1sc2nc(C(=O)c3ccccc3)n3c(=S)[nH]nc3c2c1C
2 | 21 | 5.68 | CCc1nc2sc(C)c(C)c2c2n[nH]c(=S)n12
3 | 0 | – | Cc1sc2nc(-c3ccccc3)n3c(=S)[nH]nc3c2c1C
4 | 4 | – | Cc1sc2nc(C)n3c(=S)[nH]nc3c2c1C
5 | 0 | – | S=c1[nH]nc2c3c4c(sc3nc(-c3ccccc3)n12)CCCC4

More lines, now with the values behind:

Row | Compound | inhibition [1] [%] | pKi (Adenosine receptor A1)
6 | Cc1nc2sc3c(c2c2n[nH]c(=S)n12)CCCC3 | 26 | 5.36
7 | CCc1nc2sc3c(c2c2n[nH]c(=S)n12)CCCC3 | 56 | 5.93
8 | CCCc1nc2sc3c(c2c2n[nH]c(=S)n12)CCCC3 | 0 | –
9 | CCCc1nc2sc(C)c(C)c2c2n[nH]c(=S)n12 | 13 | –
10 | S=c1[nH]nc2c3c4c(sc3nc(-c3ccncc3)n12)CCCC4 | 0 | –
11 | O=C(c1ccccc1)c1nc2sc3c(c2c2n[nH]c(=S)n12)CCCC3 | 0 | –
